A value given as a limit tells only on which side of the number the result lay.

A short description of assay [1]: Inhibition of CDK1/Cyclin B from M phase starfish oocytes. As to conditions: oocyte. Further details: species or system Marthasterias glacialis. The procedure, abridged:
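CDK1/cyclin B extracted in homogenization buffer from M-phase Marthasterias glacialis oocytes and affinity-purified on p9CKShs1-Sepharose, eluted with free p9CKShs1. Read-out was P81 phosphocellulose binding, phosphoric acid washes and scintillation counting. Values are blank-subtracted, % of uninhibited activity, with DMSO controls.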

Assay [2] has as its target Cyclin-dependent kinase 5/CDK5 activator 1 (Homo sapiens, UniProt Q00535). In words: Inhibition of recombinant mammalian CDK5/p25 expressed in Escherichia coli. The gist of the method: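 Kinase was CDK5 with p25, a truncated p35 activator. Phosphate incorporation was measured on P81 phosphocellulose paper by scintillation counting. Activity is blank-corrected and expressed as % of activity without inhibitor, with DMSO controls.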

Chain of Cyclin-dependent kinase 5/CDK5 activator 1 (Q00535 whole entry, the tested form may be a part): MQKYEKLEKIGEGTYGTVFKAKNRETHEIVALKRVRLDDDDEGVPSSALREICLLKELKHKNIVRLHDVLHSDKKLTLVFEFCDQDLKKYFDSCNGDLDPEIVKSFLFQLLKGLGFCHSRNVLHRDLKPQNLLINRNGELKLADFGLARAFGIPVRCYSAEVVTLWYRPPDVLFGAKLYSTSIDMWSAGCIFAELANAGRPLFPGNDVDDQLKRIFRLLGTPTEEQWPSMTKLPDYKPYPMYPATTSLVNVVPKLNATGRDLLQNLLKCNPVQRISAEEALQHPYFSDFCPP
Chain of Cyclin-dependent kinase 5/CDK5 activator 1 (Q15078 whole entry, further chain, the tested form may be a part): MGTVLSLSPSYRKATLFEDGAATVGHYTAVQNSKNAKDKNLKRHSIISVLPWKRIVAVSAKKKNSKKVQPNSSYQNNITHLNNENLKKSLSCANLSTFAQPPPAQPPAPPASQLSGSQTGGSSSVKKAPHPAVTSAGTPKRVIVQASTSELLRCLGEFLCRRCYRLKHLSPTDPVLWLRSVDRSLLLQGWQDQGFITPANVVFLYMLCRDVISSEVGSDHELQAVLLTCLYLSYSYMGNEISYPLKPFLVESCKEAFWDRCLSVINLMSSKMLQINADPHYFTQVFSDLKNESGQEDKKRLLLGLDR

For the molecule `COCCNc1nc(NC(=O)CC(C)C)nc2c1ncn2C(C)C`, the IC50 (commonly the concentration needed to halve the response being measured) was found to be 9600 nM in assay [1] and 6600 nM in assay [2].

As to `CCCC(=O)Nc1nc(NCc2ccc(Cl)cc2)c2ncn(C(C)C)c2n1`, the half-inhibitory concentration (IC50) in assay [1] is 2900 nM; in assay [2], 2100 nM.

Turning to `COc1ccc(CNc2nc(NC(=O)CC(C)C)nc3c2ncn3C(C)C)cc1`, the figures for the IC50 in assay [1] and in assay [2] were 2300 nM and 1800 nM, respectively.

In the case of `COCCNc1nc(NC(=O)C(C)C)nc2c1ncn2C(C)C`, the IC50 in assay [2] came to 7000 nM.

On to `CCCC(=O)Nc1nc(NCCOC)c2ncn(C(C)C)c2n1`, for which the values for the concentration for half-maximal inhibition (IC50) in assay [1] and in assay [2] were 13000 nM and 10000 nM, respectively.

For the molecule `CCCC(=O)Nc1nc(NCc2ccc(OC)cc2)c2ncn(C(C)C)c2n1`, the IC50 came out at 4400 nM in assay [1] and 3900 nM in assay [2].

The molecule `COCCNc1nc(NC(=O)CC(C)=O)nc2c1ncn2C(C)C` showed an IC50 in assay [1] of over 10000 nM.

Regarding `COCCNc1nc(NC(=O)c2ccc(OC)cc2)nc2c1ncn2C(C)C`, the IC50 in assay [1] was over 10000 nM.

Take `COc1ccc(CNc2nc(C(=O)NC(C)C)nc3c2ncn3C(C)C)cc1`: the figures for the IC50 in assay [1] and in assay [2] were 2300 nM and 2400 nM, respectively.

On to `COc1ccc(CNc2nc(NC(=O)c3ccc(OC)cc3)nc3c2ncn3C(C)C)cc1`, for which the IC50 in assay [1] turned out to be 4600 nM; in assay [2], 3400 nM.

For the molecule `COc1ccc(C(=O)Nc2nc(NCc3ccc(Cl)cc3)c3ncn(C(C)C)c3n2)cc1`, the 50% inhibitory concentration (IC50) in assay [1] came out at 40000 nM; in assay [2] it was 19000 nM.

Take `COc1ccc(CNc2nc(NC(=O)CC(C)=O)nc3c2ncn3C(C)C)cc1`: the results for the half-maximal inhibitory concentration (IC50) in assay [1] and in assay [2] were 2400 nM and 1600 nM, respectively.

For `CC(C)C(=O)Nc1nc(NCc2ccc(Cl)cc2)c2ncn(C(C)C)c2n1`, the IC50 turned out to be 1200 nM in assay [1] and 900 nM in assay [2].

Consider `COCCNc1nc(C(=O)NCC(C)C)nc2c1ncn2C(C)C`, for which the IC50 stood at 7200 nM in assay [1] and 16000 nM in assay [2].

As to `CC(C)CC(=O)Nc1nc(NCc2ccc(Cl)cc2)c2ncn(C(C)C)c2n1`, the IC50 in assay [1] came to 3000 nM; in assay [2], 1600 nM.

As to `CC(C)NC(=O)c1nc(NCc2ccc(Cl)cc2)c2ncn(C(C)C)c2n1`, the IC50 in assay [1] stood at 1700 nM; in assay [2], 2000 nM.

As to `COCCNc1nc(C(=O)NC(C)C)nc2c1ncn2C(C)C`, the IC50 in assay [1] was 8300 nM; in assay [2] it was 13000 nM.

With `COc1ccc(CNc2nc(NC(=O)C(C)C)nc3c2ncn3C(C)C)cc1`, the 50% inhibitory concentration (IC50) in assay [1] was determined as 940 nM; in assay [2], 1300 nM.

As for `COc1ccc(CNc2nc(C(=O)NCC(C)C)nc3c2ncn3C(C)C)cc1`, the results for the IC50 in assay [1] and in assay [2] were 2400 nM and 2100 nM, respectively.

For the origin of these results see ChEMBL document CHEMBL1144519, “A Pd(0) based cross-coupling approach to the synthesis of 2-amidopurines and their evaluation as CDK inhibitors” (Bioorg Med Chem, 2007).
